Source: article PMC7508885 (SLAS discovery : advancing life sciences R & D, 2020)

Experiments:
TyrRS = conditions: cited from earlier work
[1] = test system: Moraxella catarrhalis (ATCC 25238); assay: Broth microdilution MIC testing; type: cell-based; conditions: Gram-negative M. catarrhalis
In short: (§1)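 Broth microdilution MIC testing following CLSI guideline M7-A7, run against a 10-strain bacterial panel that included E. coli and P. aeruginosa efflux-pump mutants and a hypersensitive P. aeruginosa strain.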

P. aeruginosa TyrRS-Z [2] = target: T1, P. aeruginosa TyrRS-Z (Pseudomonas aeruginosa, UniProt Q9I5Q3); assay: SPA-based tRNA aminoacylation assay; type: biochemical
T1 sequence (Q9I5Q3 whole entry): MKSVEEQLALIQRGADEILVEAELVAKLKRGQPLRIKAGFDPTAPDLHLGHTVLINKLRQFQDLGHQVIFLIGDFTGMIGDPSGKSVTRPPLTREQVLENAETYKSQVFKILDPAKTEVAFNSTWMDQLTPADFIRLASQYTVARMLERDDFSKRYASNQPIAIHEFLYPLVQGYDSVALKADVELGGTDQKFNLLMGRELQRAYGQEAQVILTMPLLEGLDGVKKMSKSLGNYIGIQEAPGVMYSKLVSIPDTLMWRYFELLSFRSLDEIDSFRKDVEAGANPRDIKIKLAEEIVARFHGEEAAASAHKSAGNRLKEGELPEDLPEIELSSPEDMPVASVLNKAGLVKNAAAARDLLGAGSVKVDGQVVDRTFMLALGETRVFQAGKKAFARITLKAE

[3] = test system: human embryonic kidney 293 cells (HEK293); assay: In vitro cytotoxicity test; type: cell-based; conditions: 25-400 μg/mL, 24 h, triplicate
P. aeruginosa TyrRS-S [4] = target: T2, P. aeruginosa TyrRS-S (Pseudomonas aeruginosa, UniProt Q9HWP3); assay: Binding mode assay; type: biochemical; conditions: for shift in the IC50 with increasing ATP concentration (competition with ATP): ATP 25-1000 μM, Tyr held constant; for shift in the IC50 with increasing ATP concentration (competition with ATP) / shift in the IC50 with increasing Tyr concentration (competition with Tyr): TyrRS-S 0.05 μM; for shift in the IC50 with increasing Tyr concentration (competition with Tyr): Tyr 25-300 μM, ATP held at 2.5 mM
T2 sequence (Q9HWP3 whole entry): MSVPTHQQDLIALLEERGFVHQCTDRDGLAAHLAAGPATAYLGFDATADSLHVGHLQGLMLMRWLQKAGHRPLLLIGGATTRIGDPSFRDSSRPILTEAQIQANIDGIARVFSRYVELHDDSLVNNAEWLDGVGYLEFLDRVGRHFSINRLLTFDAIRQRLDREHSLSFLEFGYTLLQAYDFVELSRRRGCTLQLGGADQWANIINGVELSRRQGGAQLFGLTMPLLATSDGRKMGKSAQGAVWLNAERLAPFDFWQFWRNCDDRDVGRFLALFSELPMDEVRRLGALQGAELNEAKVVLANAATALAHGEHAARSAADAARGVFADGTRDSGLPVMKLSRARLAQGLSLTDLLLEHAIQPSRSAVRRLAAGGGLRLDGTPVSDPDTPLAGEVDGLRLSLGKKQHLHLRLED

P. aeruginosa TyrRS-S [5] = target: T2, P. aeruginosa TyrRS-S; assay: SPA-based tRNA aminoacylation assay; type: biochemical
eukaryotic LysRS = conditions: cited from earlier work
S. aureus TyrRS = conditions: cited from earlier work
P. aeruginosa TyrRS-S [6] = target: T2, P. aeruginosa TyrRS-S; assay: ATP:PPi exchange reaction; type: biochemical; conditions: other substrate (Tyr or ATP) held at 2 mM; enzyme 0.4 μM
P. aeruginosa TyrRS-Z [7] = target: T1, P. aeruginosa TyrRS-Z; assay: ATP:PPi exchange reaction; type: biochemical; conditions: other substrate (Tyr or ATP) held at 2 mM; enzyme 0.4 μM
HEK-293 cell line = conditions: quantitative high-throughput screening; ref PubChem CID 53183345; cited from earlier work
NIH-3T3 cell line = conditions: quantitative high-throughput screening; ref PubChem CID 53183345; cited from earlier work
[8] = test system: Haemophilus influenzae (ATCC 49766); assay: Broth microdilution MIC testing; type: cell-based; conditions: Gram-negative respiratory pathogen H. influenzae
In short: as §1

LysRS = conditions: cited from earlier work

In the case of O=c1cc(-c2ccccc2)oc2cc(O)cc(O)c12 [chrysin], the “effect on TyrRS” value (TyrRS) is given as “inhibitory effects”.

In the case of CC(=O)N1CCc2cc(Br)c(S(=O)(=O)NCCN3CCCCC3C)cc21 (stereo not shown) [BCD38C11, 1-acetyl-5-bromo-N-[2-(2-methylpiperidin-1-yl)ethyl]indoline-6-sulfonamide], the “inhibition of cultures (MIC testing)” value [1] is reported as “inhibited”, the IC50 (P. aeruginosa TyrRS-Z [2]) is reported as 241 µM and the “toxicity to human cell cultures” value [3] is reported as “failed to exhibit toxic effects at any concentrations tested”. For the same compound, the Ki (P. aeruginosa TyrRS-S [4]) was 5.28 µM, the “shift in the IC50 with increasing ATP concentration (competition with ATP)” value (P. aeruginosa TyrRS-S [4]) was “increased with increasing ATP concentrations” and the “shift in the IC50 with increasing Tyr concentration (competition with Tyr)” value (P. aeruginosa TyrRS-S [4]) was “no change in the IC50 values”. It also gave an IC50 (P. aeruginosa TyrRS-S [5]) of 71 µM.

In the case of O=C(O[C@@H]1Cc2c(O)cc(O)cc2O[C@@H]1c1cc(O)c(O)c(O)c1)c1cc(O)c(O)c(O)c1 [epigallocatechin, gallate], the “effect on TyrRS” value (TyrRS) is listed as “inhibitory effects”.

In the case of C[C@H]1CCC[C@H](C[C@H]2Cc3cc(O)cc(O)c3C(=O)O2)O1 [cladosporin], the “inhibition of eukaryotic LysRS” value (eukaryotic LysRS) is given as “potent ATP competitive inhibitor”.

With Cc1ccc(N2CN(CC(=O)Nc3cccc(Cl)c3)S(=O)(=O)c3cccnc32)cc1 [BCD49D09, N1-(3-chlorophenyl)-2-[4-(4-methylphenyl)-1,1-dioxo-3,4-dihydro-1λ6-pyrido[2,3-e][1,2,4]thiadiazin-2(1H)-yl] acetamide] the “inhibition of cultures (MIC testing)” value [1] was “inhibited”, the “toxicity to human cell cultures” value [3] was “failed to exhibit toxic effects at any concentrations tested” and the “shift in the IC50 with increasing ATP concentration (competition with ATP)” value (P. aeruginosa TyrRS-S [4]) was “increased with increasing ATP concentrations”. The “shift in the IC50 with increasing Tyr concentration (competition with Tyr)” value (P. aeruginosa TyrRS-S [4]) was “no change in the IC50 values”.

In the case of COc1ccc(-c2oc3cc(O)cc(O)c3c(=O)c2O)cc1 [kaempferide], the “effect on TyrRS” value (TyrRS) is given as “inhibitory effects”.

In the case of COc1ccc(-c2cc(=O)c3c(O)cc(O)cc3o2)cc1 [acacetin], the “effect on TyrRS” value (TyrRS) is listed as “inhibitory effects”.

For N[C@@H](Cc1ccc(O)cc1)C(=O)NC(C(=O)O)[C@H]1[C@H](O)[C@]2(O)CO[C@@H]([C@@H]2O)N1O (stereo partly shown) [SB-219383], the “IC50 against S. aureus TyrRS” value (S. aureus TyrRS) is given as “low nanomolar range”.

In the case of Nc1ncnc2c1ncn2[C@@H]1O[C@H](COP(=O)(O)OP(=O)(O)OP(=O)(O)O)[C@@H](O)[C@H]1O [ATP], the “kcat^obs for interaction with TyrRS-S” value (P. aeruginosa TyrRS-S [6]) is reported as 1.0 s⁻¹ and the “kcat^obs for interaction with TyrRS-Z” value (P. aeruginosa TyrRS-Z [7]) is reported as 3.8 s⁻¹.

In the case of O=C(c1ccccc1)N1CCCn2cc(-c3ccc4c(c3)OCO4)nc21 [BCD54B04, [2-(1,3-benzodioxol-5-yl)-6,7-dihydroimidazo[1,2-a]pyrimidin-8(5H)-yl](phenyl) methanone], the “toxicity in HEK-293 cell line” value (HEK-293 cell line) is listed as “nontoxic”, the “inhibition of cultures (MIC testing)” value [1] is listed as “inhibited” and the “toxicity to human cell cultures” value [3] is listed as “failed to exhibit toxic effects at any concentrations tested”. For the same compound, the “toxicity in NIH-3T3 cell line” value (NIH-3T3 cell line) was “nontoxic”, the “effectiveness against cultures (MIC testing)” value [8] was “effective” and the “shift in the IC50 with increasing ATP concentration (competition with ATP)” value (P. aeruginosa TyrRS-S [4]) was “no shift in the IC50”. For the same compound, the “shift in the IC50 with increasing Tyr concentration (competition with Tyr)” value (P. aeruginosa TyrRS-S [4]) was “no shift in the IC50” and the IC50 (P. aeruginosa TyrRS-S [5]) was 50 µM.

In the case of C=CC1=C(C)/C(=C/c2[nH]c(Cc3[nH]c(/C=C4\NC(=O)C(C)=C4C=C)c(C)c3CCC(=O)O)c(CCC(=O)O)c2C)NC1=O [bilirubin], the “inhibition of LysRS” value (LysRS) is given as “specific inhibitor of ATP binding”.

In the case of O=C1Nc2ccccc2Oc2cc(N3CCc4ccccc4C3)c(S(=O)(=O)N3CCCCC3)cc21 [BCD37H06, 3-(3,4-dihydroisoquinolin-2(1H)-yl)-2-(piperidin-1-ylsulfonyl) dibenzo[b,f][1,4]oxazepin-11(10H)-one], the “inhibition of cultures (MIC testing)” value [1] is reported as “inhibited”, the “toxicity to human cell cultures” value [3] is reported as “failed to exhibit toxic effects at any concentrations tested” and the “effectiveness against cultures (MIC testing)” value [8] is reported as “effective”. The “shift in the IC50 with increasing ATP concentration (competition with ATP)” value (P. aeruginosa TyrRS-S [4]) was “no shift in the IC50”, the “shift in the IC50 with increasing Tyr concentration (competition with Tyr)” value (P. aeruginosa TyrRS-S [4]) was “no shift in the IC50” and the IC50 (P. aeruginosa TyrRS-S [5]) was 24 µM.
